Data reported in publication PMC4678411 (Journal of Medicinal Chemistry, 2015).
Converted amounts (≈) assume the structure as drawn.

Tests used:
[1] = Aqueous solubility determination; format: physicochemical; settings: pH 7.4
In short: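 About 5 mg excess solid in Tris buffer pH 7.4, in triplicate. Sonicated, vortexed, then shaken at 100 shakes/min at 25 °C for 24 h. Solid removed by centrifugation and filtration; filtrate diluted. Quantified by HPLC on a C18 column with photodiode-array detection, using an acetonitrile (10–70%)/10 mM sodium phosphate pH 7 gradient over 20 min.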

[2] = Chemical hydrolysis stability study at 40-70 °C with Arrhenius extrapolation; format: physicochemical; settings: for extrapolated pseudo-first-order rate constant (kobsd) for hydrolysis: extrapolated from Arrhenius plot; for pseudo-first-order rate constant (kobsd) of hydrolysis: pH 7.4; for half-life: pH 7.4, calculated half-life (t1/2) of hydrolysis
In short: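 Test compound dissolved in Sodium Chloride Injection USP at 20.0 mg/100 mL ("high") or 3.00 mg/100 mL ("low"). Flame-sealed in sterilized ampules and held at 70, 60, 50 or 40 °C, sampled at intervals over hours (70, 60 °C) or days (50, 40 °C). Analysed by HPLC. Ea came from an Arrhenius plot, which was extrapolated to give kobsd, t1/2 and t90 at 25 and 4 °C.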

[3] = tested on: HT-29 human colon adenocarcinoma cell line; test: Efficacy study in a mouse model of human colon adenocarcinoma; format: in vivo, female athymic nude mice; settings: for test-article related deaths: 0.9 mg/kg IP, ten mice
In short: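 Female athymic nude mice aged 7–9 weeks, acclimated ≥7 days. Implanted s.c. in the right flank with 1.74 × 10^6 mycoplasma-negative HT-29 cells in 50% Matrigel/medium. Randomized at mean 110 mm3, 10 per group. Dosed IP in USP saline (0.2 mL) by group-mean body weight, daily or intermittently, for 28 days. Caliper volume (L × W²/2) measured ≥twice weekly, plus necropsy tumor weight, survival, body weight and clinical signs.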

[4] = tested on: A2780 human ovarian cancer cell line; test: Efficacy study in a mouse model of human ovarian cancer; format: in vivo, female athymic nude mice
In short: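 A2780 cells (RPMI 1640/10% FBS, mycoplasma-negative) implanted s.c. at 2.5 × 10^6 in 50% Matrigel into female athymic nude mice aged 7–9 weeks. Randomized at mean 188 mm3, 10 per group. Daily IP or oral-gavage doses of 0.1–1.2 mg/kg in USP saline for 30 days. Controls were vehicle and carboplatin 60 mg/kg twice weekly. Tumor volume (L × W²/2), survival and clinical signs tracked.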

[5] = tested on: alkaline phosphatase from bovine intestinal mucosa; settings: no enzyme; cited from earlier work
[6] = clinical trials, patients; cited from earlier work

## CC(C)[C@]12O[C@H]1[C@@H]1O[C@]13[C@]1(O[C@H]1C[C@H]1C4=C(CC[C@@]13C)C(=O)OC4)[C@@H]2OCOP(=O)([O-])[O-].[Na+].[Na+] [Compound 4, Sodium (((5bS,6aS,7aR,8R,8aS,9aS,9bS,10aS,10bS)-8a-Isopropyl-10b-methyl-3-oxo-1,2,3,5,5b,6,6a,8,8a,9a,9b,10b-dodecahydrotris(oxireno)[2′,3′:4b,5;2″,3″:6,7;2‴,3‴:8a,9]phenanthro[1,2-c]furan-8-yl)oxy)methyl Phosphate]
[1]
  solubility enhancement by prodrug formation versus triptolide: 3600 times
[2]; 4 °C
  extrapolated pseudo-first-order rate constant (kobsd) for hydrolysis: 6.5 × 10^–6 h^–1
  half-life: 4460 days
[2]; 25 °C
  extrapolated pseudo-first-order rate constant (kobsd) for hydrolysis: 8.6 × 10^–5 h^–1
  half-life: 336 days
[2]; 40 °C
  pseudo-first-order rate constant (kobsd) of hydrolysis: 0.000494 h^–1
[2]; 50 °C
  pseudo-first-order rate constant (kobsd) of hydrolysis: 0.001052 h^–1
[2]; 60 °C
  pseudo-first-order rate constant (kobsd) of hydrolysis: 0.002482 h^–1
[2]; 70 °C
  pseudo-first-order rate constant (kobsd) of hydrolysis: 0.008659 h^–1
[2]; from Arrhenius plot, pH 7.4, 40-70 °C
  activation energy (Ea) of hydrolysis: 15.2 kcal/mol
[3]; 0.9 mg/kg IP daily for 2 weeks followed by 3×/week
  mice that survived until the end of the study: 9/10
[3]; 0.9 mg/kg IP daily for 4 weeks
  mice that survived until the end of the study: 7/10
[3]; 0.9 mg/kg IP daily for 4 weeks or daily for 2 weeks followed by 3×/week
  tumor status of all mice surviving until the end of the study: tumor free
[3]; 0.9 mg/kg IP less frequently than daily or with a break from daily dosing
  effect on xenograft tumors, intermittent regimens: effective
[3]; QD for 2 weeks group
  test-article related deaths: 1
[3]; QD for 2 weeks then 3×/week group
  test-article related deaths: 1
[3]; QD for 4 weeks group
  test-article related deaths: 3
[3]; IP, 0.1-0.9 mg/kg, all regimens
  tolerability: generally well tolerated
[3]; administered daily IP, dose levels from 0.3 to 0.9 mg/kg, 28 days
  effect on xenograft tumors: effective in reducing or eliminating xenograft tumors
[4]; intraperitoneal injection, daily doses of 0.6 or 0.9 mg/kg (data not shown)
  efficacy and tolerability: effective and well tolerated
[4]; oral gavage, daily doses of 0.6 or 0.9 mg/kg, slightly higher rates of morbidity and mortality
  efficacy: effective
[5]
  stability in a similar assay in the absence of alkaline phosphatase: stable for 1 h

## CC(C)[C@]12O[C@H]1[C@@H]1O[C@]13[C@]1(O[C@H]1C[C@H]1C4=C(CC[C@@]13C)C(=O)OC4)[C@@H]2OC(=O)CCC(=O)O [omtriptolide, triptolide succinate]
[6]
  cleavage of the prodrug moiety: slow and incomplete

## CC(C)[C@]12O[C@H]1[C@@H]1O[C@]13[C@]1(O[C@H]1C[C@H]1C4=C(CC[C@@]13C)C(=O)OC4)[C@@H]2O [triptolide, Triptolide, reference compound]
[1]; Tris buffer
  solubility at 24 h: 17 µg/mL (≈ 47.2 µM)
